Measured values published in ChEMBL document CHEMBL5120943, “Discovery of Novel Pyrazolopyrimidines as Potent, Selective, and Orally Bioavailable Inhibitors of ALK2” (ACS Med Chem Lett, 2022).
pIC50: −log10 of the molar value. Activity calls are given as the source filed them. No cut-off for these calls is given here.

Key:
Activin receptor type-1 [1] = target: T1, Activin receptor type-1 (Homo sapiens, UniProt Q04771); experiment: Inhibition of ALK2 in human HeLa cells assessed as reduction in BMP-7 induced SMAD1 phosphorylation incubated for 1 hr followed BMP-7 stimulation for 30 mins by HTRF assay; type: cell-based
T1 sequence (Q04771 whole entry): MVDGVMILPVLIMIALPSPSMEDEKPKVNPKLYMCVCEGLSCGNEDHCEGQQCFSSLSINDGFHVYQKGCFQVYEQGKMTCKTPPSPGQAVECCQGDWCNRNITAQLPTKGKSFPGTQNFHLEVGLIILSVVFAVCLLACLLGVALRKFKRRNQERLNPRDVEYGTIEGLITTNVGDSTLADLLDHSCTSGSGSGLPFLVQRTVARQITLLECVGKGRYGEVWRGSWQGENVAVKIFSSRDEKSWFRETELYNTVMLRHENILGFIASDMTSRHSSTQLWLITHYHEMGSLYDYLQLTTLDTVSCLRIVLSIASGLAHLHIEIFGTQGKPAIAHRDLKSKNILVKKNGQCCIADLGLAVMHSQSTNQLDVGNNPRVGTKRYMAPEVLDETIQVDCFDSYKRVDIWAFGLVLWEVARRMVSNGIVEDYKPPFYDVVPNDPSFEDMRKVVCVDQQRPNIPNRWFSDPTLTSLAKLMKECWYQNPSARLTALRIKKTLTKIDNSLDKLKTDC
Outline: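 HeLa cells were stimulated with BMP7. Inhibition of BMP7-induced SMAD1 phosphorylation was read by HTRF and an IC50 was derived.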

Activin receptor type-1 [2] = target: T1, Activin receptor type-1; experiment: Inhibition of human recombinant N-terminal GST tagged ALK2 (147 to end residues) expressed in baculovirus infected in Sf9 cells assessed as loss of peptide phosphorylation activity using peptide substrate in presence of ATP and measured after 3 hrs by HTRF assay
Outline: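 HTRF activity assay measuring loss of ALK2 phosphorylation of a peptide substrate. IC50 values were determined.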

[3] = In vivo inhibition of ALK2 in C57BL/6 mouse assessed as reduction in hepcidin level in plasma at 10 mg/kg, po measured after 4 hrs post dose relative to control; type: functional
[4] = AUC infinity in Sprague-Dawley rat at 3 mg/kg, po measured upto 24 hrs post dose by LC/MS/MS analysis; type: ADME, organism-based; design: time < 24 hrs, dose 3 mg/kg, route po; settings: in vivo
Cytochrome P450 2C19 = Cytochrome P450 2C19 (Homo sapiens, UniProt P33261); experiment: Inhibition of CYP2C19 (unknown origin); type: ADME
Chain of Cytochrome P450 2C19 (P33261 whole entry): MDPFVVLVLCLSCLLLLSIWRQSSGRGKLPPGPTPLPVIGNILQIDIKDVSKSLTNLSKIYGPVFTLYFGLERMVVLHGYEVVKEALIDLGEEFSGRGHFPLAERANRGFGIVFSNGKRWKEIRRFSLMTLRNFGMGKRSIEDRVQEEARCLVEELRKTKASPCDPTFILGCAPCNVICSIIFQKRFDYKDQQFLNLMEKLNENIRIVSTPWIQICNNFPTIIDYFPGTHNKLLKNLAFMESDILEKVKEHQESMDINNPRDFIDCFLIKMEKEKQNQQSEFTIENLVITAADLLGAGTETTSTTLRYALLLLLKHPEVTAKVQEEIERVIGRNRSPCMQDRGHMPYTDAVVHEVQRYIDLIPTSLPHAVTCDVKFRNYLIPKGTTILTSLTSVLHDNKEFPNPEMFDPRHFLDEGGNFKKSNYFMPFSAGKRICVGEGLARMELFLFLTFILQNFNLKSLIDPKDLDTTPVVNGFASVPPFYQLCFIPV

Cytochrome P450 2C9 = Cytochrome P450 2C9 (Homo sapiens, UniProt P11712); experiment: Inhibition of CYP2C9 (unknown origin); type: ADME
Chain of Cytochrome P450 2C9 (P11712 whole entry): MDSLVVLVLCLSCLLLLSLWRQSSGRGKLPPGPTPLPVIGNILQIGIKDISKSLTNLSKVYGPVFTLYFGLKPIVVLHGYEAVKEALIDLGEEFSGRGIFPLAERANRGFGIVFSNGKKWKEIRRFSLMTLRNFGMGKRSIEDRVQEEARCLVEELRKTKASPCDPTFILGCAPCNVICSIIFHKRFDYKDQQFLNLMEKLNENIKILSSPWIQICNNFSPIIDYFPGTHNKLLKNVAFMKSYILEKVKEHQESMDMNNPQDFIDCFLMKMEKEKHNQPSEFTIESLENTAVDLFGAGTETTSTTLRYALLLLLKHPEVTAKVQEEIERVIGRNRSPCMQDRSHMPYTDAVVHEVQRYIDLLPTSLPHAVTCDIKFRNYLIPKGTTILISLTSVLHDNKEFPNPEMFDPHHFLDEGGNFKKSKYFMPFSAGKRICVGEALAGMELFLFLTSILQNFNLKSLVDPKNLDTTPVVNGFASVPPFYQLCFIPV

Cytochrome P450 3A4 = Cytochrome P450 3A4 (Homo sapiens, UniProt P08684); experiment: Inhibition of CYP3A4 (unknown origin); type: ADME
Chain of Cytochrome P450 3A4 (P08684 whole entry): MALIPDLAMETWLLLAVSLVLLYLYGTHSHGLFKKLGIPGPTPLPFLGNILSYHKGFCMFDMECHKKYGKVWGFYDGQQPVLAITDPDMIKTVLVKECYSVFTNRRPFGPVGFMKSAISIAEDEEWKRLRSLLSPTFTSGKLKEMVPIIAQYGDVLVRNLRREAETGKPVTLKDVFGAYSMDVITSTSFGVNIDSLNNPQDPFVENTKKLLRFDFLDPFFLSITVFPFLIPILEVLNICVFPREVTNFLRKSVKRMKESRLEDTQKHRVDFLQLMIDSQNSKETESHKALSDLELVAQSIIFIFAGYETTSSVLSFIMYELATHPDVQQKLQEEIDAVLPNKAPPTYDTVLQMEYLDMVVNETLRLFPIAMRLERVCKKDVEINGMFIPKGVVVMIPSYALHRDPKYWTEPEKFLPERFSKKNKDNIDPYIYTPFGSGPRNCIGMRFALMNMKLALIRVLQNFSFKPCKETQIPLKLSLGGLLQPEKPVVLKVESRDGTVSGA

Mus musculus = experiment: In vivo inhibition of ALK2 in C57BL/6 mouse assessed as reduction in hepcidin level in plasma at 10 mg/kg, po measured after 24 hrs post dose; type: functional, organism-based
[5] = Cmax in Sprague-Dawley rat at 3 mg/kg, po measured upto 24 hrs post dose by LC/MS/MS analysis; type: ADME, organism-based; design: dose 3 mg/kg, time < 24 hrs, route po; settings: in vivo
Cytochrome P450 2B6 = target: T2, Cytochrome P450 2B6 (Homo sapiens, UniProt P20813); experiment: Inhibition of CYP2B6 (unknown origin); type: ADME
T2 sequence (P20813 whole entry): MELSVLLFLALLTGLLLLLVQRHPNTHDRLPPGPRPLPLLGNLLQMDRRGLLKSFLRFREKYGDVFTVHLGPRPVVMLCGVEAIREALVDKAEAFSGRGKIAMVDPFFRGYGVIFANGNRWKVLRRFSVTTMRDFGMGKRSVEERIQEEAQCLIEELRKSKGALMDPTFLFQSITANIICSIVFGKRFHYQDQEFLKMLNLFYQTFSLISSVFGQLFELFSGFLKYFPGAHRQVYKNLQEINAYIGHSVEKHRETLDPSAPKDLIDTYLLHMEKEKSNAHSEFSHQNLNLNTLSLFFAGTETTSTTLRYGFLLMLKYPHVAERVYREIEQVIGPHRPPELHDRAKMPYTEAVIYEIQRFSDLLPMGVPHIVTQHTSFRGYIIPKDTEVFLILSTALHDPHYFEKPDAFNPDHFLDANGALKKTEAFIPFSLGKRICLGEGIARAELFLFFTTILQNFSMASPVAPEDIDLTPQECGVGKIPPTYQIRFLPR

[6] = Protein binding in human plasma assessed as free fraction measured after 2 hrs by LC-MS/MS analysis; type: ADME, cell-free
[7] = Apparent permeability across apical to basolateral side in human Caco-2 cells at 50 uM incubated for 120 mins by LC/MS/MS analysis
Cytochrome P450 1A2 = target: T3, Cytochrome P450 1A2 (Homo sapiens, UniProt P05177); experiment: Inhibition of CYP1A2 (unknown origin); type: ADME
T3 sequence (P05177 whole entry): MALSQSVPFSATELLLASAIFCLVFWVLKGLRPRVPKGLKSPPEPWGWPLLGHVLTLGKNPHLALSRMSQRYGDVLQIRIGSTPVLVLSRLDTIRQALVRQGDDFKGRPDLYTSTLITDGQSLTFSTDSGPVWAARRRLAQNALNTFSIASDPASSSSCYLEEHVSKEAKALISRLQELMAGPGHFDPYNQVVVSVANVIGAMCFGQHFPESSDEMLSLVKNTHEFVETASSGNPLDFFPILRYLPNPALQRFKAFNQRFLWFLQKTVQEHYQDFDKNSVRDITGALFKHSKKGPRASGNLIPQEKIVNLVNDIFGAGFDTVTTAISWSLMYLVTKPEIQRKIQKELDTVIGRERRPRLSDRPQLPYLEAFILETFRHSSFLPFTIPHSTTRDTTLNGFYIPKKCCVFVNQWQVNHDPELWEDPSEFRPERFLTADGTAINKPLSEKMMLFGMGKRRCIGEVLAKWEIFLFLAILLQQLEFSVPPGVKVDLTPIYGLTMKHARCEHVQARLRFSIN

[8] = Half life in Sprague-Dawley rat at 3 mg/kg, po or 1 mg/kg, iv measured upto 24 hrs post dose by LC/MS/MS analysis; type: ADME, organism-based; settings: in vivo
[9] = Oral bioavailability in Sprague-Dawley rat at 3 mg/kg measured upto 24 hrs post dose by LC/MS/MS analysis; type: ADME, organism-based; settings: in vivo
[10] = Metabolic stability in human liver microsomes assessed as intrinsic clearance at 1uM and measured upto 30 mins in presence of NADPH by LC/MS analysis; type: ADME, Microsome; settings: read-out: CLH (converted)
Hepcidin = target: T4, Hepcidin (Homo sapiens, UniProt P81172); experiment: Inhibition of Hepcidin in human Huh-7 cells assessed as inhibition of BMP-7 induced hepcidin production incubated for 16 to 24 hrs by ELISA method; type: cell-based
T4 sequence (P81172 whole entry): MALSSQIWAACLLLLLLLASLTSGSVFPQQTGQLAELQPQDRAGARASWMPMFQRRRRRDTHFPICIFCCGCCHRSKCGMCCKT
Outline: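 Huh7 liver cells were stimulated with BMP7. Inhibition of secreted hepcidin was measured and an IC50 was derived.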

Cytochrome P450 2C8 = target: T5, Cytochrome P450 2C8 (Homo sapiens, UniProt P10632); experiment: Inhibition of CYP2C8 (unknown origin); type: ADME
T5 sequence (P10632 whole entry): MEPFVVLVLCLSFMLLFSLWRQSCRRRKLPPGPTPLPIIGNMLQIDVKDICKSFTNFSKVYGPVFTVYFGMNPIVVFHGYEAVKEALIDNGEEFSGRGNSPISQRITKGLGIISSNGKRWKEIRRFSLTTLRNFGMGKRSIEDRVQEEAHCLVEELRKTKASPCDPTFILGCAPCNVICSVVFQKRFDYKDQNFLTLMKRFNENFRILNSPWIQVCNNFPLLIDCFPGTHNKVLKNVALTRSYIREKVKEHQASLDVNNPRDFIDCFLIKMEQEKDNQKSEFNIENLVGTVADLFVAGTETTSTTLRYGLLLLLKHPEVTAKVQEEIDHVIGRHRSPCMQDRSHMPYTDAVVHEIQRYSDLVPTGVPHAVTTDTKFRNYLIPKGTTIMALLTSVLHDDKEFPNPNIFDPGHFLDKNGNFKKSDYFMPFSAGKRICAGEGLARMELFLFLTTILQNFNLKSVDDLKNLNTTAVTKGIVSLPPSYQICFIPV

hERG (KCNH2) = hERG (KCNH2) (Homo sapiens, UniProt Q12809); experiment: Inhibition of human ERG at 1 uM by patch clamp assay relative to control; type: toxicity
Chain of hERG (KCNH2) (Q12809 whole entry): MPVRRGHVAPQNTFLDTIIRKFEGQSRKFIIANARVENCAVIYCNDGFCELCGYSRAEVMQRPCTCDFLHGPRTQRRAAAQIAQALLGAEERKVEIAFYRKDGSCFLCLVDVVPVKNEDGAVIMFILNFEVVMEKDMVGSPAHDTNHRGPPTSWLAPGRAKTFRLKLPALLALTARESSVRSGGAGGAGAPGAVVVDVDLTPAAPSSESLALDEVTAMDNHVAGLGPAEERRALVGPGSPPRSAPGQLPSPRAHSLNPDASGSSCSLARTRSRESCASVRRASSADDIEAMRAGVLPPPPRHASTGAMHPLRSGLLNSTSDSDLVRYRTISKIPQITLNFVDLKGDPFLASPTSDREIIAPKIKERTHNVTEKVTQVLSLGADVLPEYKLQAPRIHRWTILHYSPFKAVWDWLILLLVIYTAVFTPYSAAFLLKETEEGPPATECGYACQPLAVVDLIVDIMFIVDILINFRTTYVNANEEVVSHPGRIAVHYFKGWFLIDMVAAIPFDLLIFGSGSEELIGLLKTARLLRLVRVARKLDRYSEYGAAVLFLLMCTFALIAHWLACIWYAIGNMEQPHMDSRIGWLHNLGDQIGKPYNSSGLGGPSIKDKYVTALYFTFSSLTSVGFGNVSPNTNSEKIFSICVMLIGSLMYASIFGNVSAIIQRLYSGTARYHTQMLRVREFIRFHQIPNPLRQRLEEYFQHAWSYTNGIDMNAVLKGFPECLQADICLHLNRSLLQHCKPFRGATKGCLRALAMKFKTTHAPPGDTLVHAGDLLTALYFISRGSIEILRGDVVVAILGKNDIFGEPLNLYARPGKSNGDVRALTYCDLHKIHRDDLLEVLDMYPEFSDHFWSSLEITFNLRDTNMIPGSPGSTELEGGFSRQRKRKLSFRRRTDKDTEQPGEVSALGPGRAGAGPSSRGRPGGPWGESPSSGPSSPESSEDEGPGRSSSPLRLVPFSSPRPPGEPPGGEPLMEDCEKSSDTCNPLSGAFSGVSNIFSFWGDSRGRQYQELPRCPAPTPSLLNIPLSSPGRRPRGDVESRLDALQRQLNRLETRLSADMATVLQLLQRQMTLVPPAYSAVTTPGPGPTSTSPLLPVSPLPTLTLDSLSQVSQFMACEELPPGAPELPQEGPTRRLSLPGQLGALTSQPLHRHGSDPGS
Outline: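 hERG activity was tested by patch clamp at 1 μM and expressed as percent inhibition.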

Cytochrome P450 2D6 = Cytochrome P450 2D6 (Homo sapiens, UniProt P10635); experiment: Inhibition of CYP2D6 (unknown origin); type: ADME
Chain of Cytochrome P450 2D6 (P10635 whole entry): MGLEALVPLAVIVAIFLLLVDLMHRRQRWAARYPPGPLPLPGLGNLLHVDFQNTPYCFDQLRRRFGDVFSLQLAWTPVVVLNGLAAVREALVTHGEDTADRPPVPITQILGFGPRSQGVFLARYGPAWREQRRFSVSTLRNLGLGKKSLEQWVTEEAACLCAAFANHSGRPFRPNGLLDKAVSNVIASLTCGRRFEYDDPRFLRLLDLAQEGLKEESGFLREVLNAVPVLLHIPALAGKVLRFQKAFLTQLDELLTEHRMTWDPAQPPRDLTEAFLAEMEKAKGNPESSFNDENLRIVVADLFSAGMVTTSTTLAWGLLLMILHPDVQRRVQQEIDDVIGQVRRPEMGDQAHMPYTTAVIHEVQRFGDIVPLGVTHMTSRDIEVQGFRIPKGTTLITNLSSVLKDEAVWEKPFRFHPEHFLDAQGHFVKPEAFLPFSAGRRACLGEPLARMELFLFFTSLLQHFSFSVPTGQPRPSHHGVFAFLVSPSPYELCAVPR

[11] = AUC (0 to 24 hrs) in C57BL/6 mouse plasma at 10 mg/kg, po; type: ADME, organism-based; design: time < 24 hr, dose 10 mg/kg, route po
Outline: (§1)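 Female C57BL/6 mice were given a single oral dose of 10 mg/kg. Compound concentrations in liver and plasma were measured, and AUC was calculated over 0–24 h.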

[12] = AUC (0 to 24 hrs) in C57BL/6 mouse liver at 10 mg/kg, po; type: ADME, organism-based; design: time < 24 hr, dose 10 mg/kg, route po; outline: as §1
[13] = Volume of distribution at steady state in Sprague-Dawley rat at 3 mg/kg, po or 1 mg/kg, iv measured upto 24 hrs post dose by LC/MS/MS analysis; type: ADME, organism-based; settings: in vivo

Molecule CCOC(=O)N1C[C@@H](C)N(c2ncc3[nH]nc(-c4ccc(N5CCN[C@H](C)C5)nc4)c3n2)[C@@H](C)C1 has a pIC50 (Activin receptor type-1 [1]) of 6.67 and a pIC50 (Activin receptor type-1 [2]) of 8.31.
In the case of C[C@@H]1CN(c2ccc(-c3n[nH]c4ccc(N5CCCCC5)nc34)cn2)CCN1, the pIC50 (Activin receptor type-1 [1]) was < 5.52 and the pIC50 (Activin receptor type-1 [2]) was 7.02.
Work on C[C@@H]1CN(c2ccc(-c3n[nH]c4cnc(N5[C@H](C)COC[C@@H]5C)nc34)cn2)CCN1 yielded a pIC50 (Activin receptor type-1 [1]) of 6.61 and a pIC50 (Activin receptor type-1 [2]) of 7.64.
With COC(=O)N1C[C@@H](C)N(c2ncc3[nH]nc(-c4ccc(N5CCN(C)CC5)cc4)c3n2)[C@@H](C)C1 the pIC50 (Activin receptor type-1 [1]) was 7.21, the inhibition in vivo at 10 mg/kg [3] was 80% and the AUC(0-inf) [4] was 4.05 µM·h. The pIC50 (Cytochrome P450 2C19) was < 4.60, the pIC50 (Cytochrome P450 2C9) was < 4.60 and the pIC50 (Cytochrome P450 3A4) was < 4.60. The inhibition (Mus musculus) was “Active”, the Cmax [5] was 434 nM and the pIC50 (Cytochrome P450 2B6) was < 4.60. The fraction unbound at 2 h [6] was 0.043, the Papp A→B at 2 h, 50 µM [7] was 4.5 ×10⁻⁶ cm/s and the pIC50 (Cytochrome P450 1A2) was < 4.60. The half-life [8] was 5.7 h, the bioavailability [9] was 85% and the CLint scaled at 1 µM [10] was 16.7 mL/min/kg. For the same molecule, the pIC50 (Hepcidin) was 7.47, the pIC50 (Cytochrome P450 2C8) was < 4.60 and the inhibition at 1 µM (hERG (KCNH2)) was < 1%. The pIC50 (Cytochrome P450 2D6) was < 4.60, the AUC(0-t) at 24 h [11] was 26.2 µM·h and the pIC50 (Activin receptor type-1 [2]) was 9.01. It also gave an AUC(0-t) at 24 h [12] of 376 µM·h and a Vdss [13] of 7.6 L/kg.
COC(=O)N1C[C@@H](C)N(c2ncc3[nH]nc(-c4ccc(N5CCN(C)CC5)nc4)c3n2)[C@@H](C)C1 showed a pIC50 (Hepcidin) of 7.24.
With CC1CCCCN1c1ncc2[nH]nc(-c3ccc(N4CCN[C@H](C)C4)nc3)c2n1 (stereo partly specified) the pIC50 (Activin receptor type-1 [2]) was 8.09.
With C[C@@H]1CN(c2ccc(-c3n[nH]c4cnc(N5[C@H](C)CN(C(=O)N6CCCC6)C[C@@H]5C)nc34)cn2)CCN1 the AUC(0-inf) [4] was 0.669 µM·h, the Cmax [5] was 151 nM and the fraction unbound at 2 h [6] was 0.043. The half-life [8] was 3.8 h, the bioavailability [9] was 46% and the CLint scaled at 1 µM [10] was 18.3 mL/min/kg. For the same molecule, the pIC50 (Hepcidin) was 7.55 and the Vdss [13] was 9.2 L/kg.
COCC(=O)N1C[C@@H](C)N(c2ncc3[nH]nc(-c4ccc(N5CCN[C@H](C)C5)nc4)c3n2)[C@@H](C)C1 gave a pIC50 (Activin receptor type-1 [1]) of 6.46 and a pIC50 (Activin receptor type-1 [2]) of 8.14.
